In experiment [1] the test system is Rattus norvegicus. Put plainly: Antiallergic activity in iv dosed sensitized Sprague-Dawley rat assessed as inhibition of passive cutaneous anaphylaxis. It counts as functional. The following applies: read-out: ID50 (the source's name). In outline:
(§1)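 Female Sprague-Dawley rats (80–100 g, groups of five) got 0.1 ml intradermal flank injections of rat anti-N. braziliensis reaginic serum, diluted 1 in 8 to 1 in 32. After 24 h they were challenged iv with worm antigen (25 mg/kg protein) plus Evans blue (25 mg/kg). Compound in saline was given iv with the challenge. Rats were killed at 30 min and dye spots graded 0–4. % inhibition = 100 − 100 × treated/control mean score. ID50 was interpolated from a log-dose plot.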

The test system of experiment [2] is Rattus norvegicus. Put plainly: Antiallergic activity in sensitized Sprague-Dawley rat assessed as inhibition of passive cutaneous anaphylaxis at 1 mg/kg, iv. It counts as functional. In outline:
as §1

The text below walks through data of ChEMBL document CHEMBL3272168, “Benzodipyran derivatives with antiallergic activity” (1976).

In the case of `COc1cc2oc(C(=O)[O-])cc(=O)c2c2oc(C(=O)[O-])cc(=O)c12.[Na+].[Na+]`, the ED50 in the experiment with Rattus norvegicus [1] was 0.73 mg/kg.

Consider `O=C([O-])c1cc(=O)c2c(cc(O)c3c(=O)cc(C(=O)[O-])oc32)o1.[Na+].[Na+]`, for which the ED50 in the experiment with Rattus norvegicus [1] is 5 mg/kg.

With `CCc1cc2c(=O)cc(C(=O)[O-])oc2c2c(=O)cc(C(=O)[O-])oc12.[Na+].[Na+]`, the ED50 with Rattus norvegicus [1] worked out at 10 mg/kg. `CCOc1cc2oc(C(=O)[O-])cc(=O)c2c2oc(C(=O)[O-])cc(=O)c12.[Na+].[Na+]`: the ED50 in the experiment with Rattus norvegicus [1] was 0.38 mg/kg. `O=C([O-])c1cc(=O)c2c(ccc3c(=O)cc(C(=O)[O-])oc32)o1.[Na+].[Na+]`: the ED50 in the experiment with Rattus norvegicus [1] was 7.6 mg/kg. Regarding `O=C([O-])c1cc(=O)c2c(o1)c(Cl)cc1c(=O)cc(C(=O)[O-])oc12.[Na+].[Na+]`, the ED50 in the experiment with Rattus norvegicus [1] is above 10 mg/kg.

For `C=CCOc1cc2oc(C(=O)[O-])cc(=O)c2c2oc(C(=O)[O-])cc(=O)c12.[Na+].[Na+]`, the ED50 in the experiment on Rattus norvegicus [1] came to 0.62 mg/kg. With `C=CCc1c(OC)c2c(=O)cc(C(=O)[O-])oc2c2c(=O)cc(C(=O)[O-])oc12.[Na+].[Na+]`, in the experiment on Rattus norvegicus [1], the ED50 was 0.22 mg/kg. On the same count and under the same terms, under `CCCc1c(OC)c2c(=O)cc(C(=O)[O-])oc2c2c(=O)cc(C(=O)[O-])oc12.[Na+].[Na+]` stands 0.18 mg/kg; under `CCc1c2oc(C(=O)[O-])cc(=O)c2c(C)c2c(=O)cc(C(=O)[O-])oc12.[Na+].[Na+]`, 0.03 mg/kg. In the case of `Cc1c2oc(C(=O)[O-])cc(=O)c2cc2c(=O)cc(C(=O)[O-])oc12.[Na+].[Na+]`, in the experiment with Rattus norvegicus [1], the ED50 amounted to 0.25 mg/kg. Consider `CCc1c2oc(C(=O)[O-])cc(=O)c2cc2c(=O)cc(C(=O)[O-])oc12.[Na+].[Na+]`, for which, in the experiment with Rattus norvegicus [1], the ED50 was determined as 0.1 mg/kg. Regarding `CCCc1c2oc(C(=O)[O-])cc(=O)c2cc2c(=O)cc(C(=O)[O-])oc12.[Na+].[Na+]`, the ED50 in the experiment on Rattus norvegicus [1] was found to be 0.05 mg/kg. For the molecule `CCCCc1c2oc(C(=O)[O-])cc(=O)c2cc2c(=O)cc(C(=O)[O-])oc12.[Na+].[Na+]`, the ED50 in the experiment on Rattus norvegicus [1] was 0.05 mg/kg. Turning to `O=C([O-])c1cc(=O)c2cc3c(=O)cc(C(=O)[O-])oc3c([N+](=O)[O-])c2o1.[Na+].[Na+]`, in the experiment on Rattus norvegicus [1], the ED50 came out at 1.6 mg/kg.

As to `O=C([O-])c1cc(=O)c2cc3c(=O)cc(C(=O)[O-])oc3cc2o1.[Na+].[Na+]`, in the experiment with Rattus norvegicus [1], the ED50 came out at 0.18 mg/kg. Regarding `CCOCc1c2oc(C(=O)[O-])cc(=O)c2cc2c(=O)cc(C(=O)[O-])oc12.[Na+].[Na+]`, the ED50 in the experiment on Rattus norvegicus [1] stood at 0.33 mg/kg.

In the case of `COc1c2c(=O)cc(C(=O)[O-])oc2cc2oc(C(=O)[O-])cc(=O)c12.[Na+].[Na+]`, the ED50 in the experiment on Rattus norvegicus [1] is 0.32 mg/kg. In the case of `CCCc1c2oc(C(=O)[O-])cc(=O)c2c(OC)c2c(=O)cc(C(=O)[O-])oc12.[Na+].[Na+]`, in the experiment with Rattus norvegicus [2], the inhibition in vivo at 1 mg/kg is 100%. Besides, in the experiment with Rattus norvegicus [1], the ED50 stood at 0.1 mg/kg. Regarding `O=C([O-])c1cc(=O)c2cc3oc(C(=O)[O-])cc(=O)c3cc2o1.[Na+].[Na+]`, the ED50 in the experiment on Rattus norvegicus [1] worked out at 0.68 mg/kg.

Take `O=C([O-])c1cc(=O)c2c(o1)c1c(c3c(=O)cc(C(=O)[O-])oc32)OCC1.[Na+].[Na+]`: the ED50 in the experiment on Rattus norvegicus [1] was 0.35 mg/kg.

For `Cc1cc(=O)oc2c1c1oc(C(=O)[O-])cc(=O)c1c1oc(C(=O)[O-])cc(=O)c21.[Na+].[Na+]`, in the experiment on Rattus norvegicus [1], the ED50 came to 4.24 mg/kg. As to `O=C([O-])c1cc(=O)c2c(OCC(O)COc3cccc4oc(C(=O)[O-])cc(=O)c34)cccc2o1.[Na+].[Na+]` [CROMOLYN SODIUM], the ED50 in the experiment on Rattus norvegicus [1] came out at 1.2 mg/kg.

What is called inhibition in vivo is how much of the control response was suppressed.
